Active and inactive are the calls of the source. The calls are words filed in the database; no cut-off is given here.
Tests used:
[1] = system: Escherichia coli; test: Induction of strand scission in supercoiled pBR322 DNA by agarose gel electrophoresis in presence of Cu2+
Outline: (§1)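 Supercoiled pBR322 plasmid DNA (500 ng) was incubated with 20 µM Cu2+ and test compound (in DMSO, final ≤5%) in 25 µL of 10 mM Tris-HCl, pH 8.0, at 37 °C for 60 min. Controls were DNA alone and DNA + Cu2+. Products were run on a 1.0% agarose gel with 0.7 µg/mL ethidium bromide in TBE, pH 8.3, at 110-120 V for 2-3 h, then imaged under UV. Read-out was % form II (nicked) DNA.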

[2] = system: Escherichia coli; test: Induction of strand scission in pBR322 DNA assessed as conversion from supercoiled form to nicked form at 500 uM after 60 mins by agarose gel electrophoresis in presence of Cu2+; outline: as §1
[3] = system: Escherichia coli; test: Induction of strand scission in supercoiled pBR322 DNA by agarose gel electrophoresis in absence of added metal ion
[4] = system: Escherichia coli; test: Induction of strand scission in pBR322 DNA assessed as conversion from supercoiled form to nicked form at 1000 uM after 60 mins by agarose gel electrophoresis in presence of Cu2+; outline: as §1
[5] = system: Escherichia coli; test: Induction of strand scission in supercoiled pBR322 DNA by agarose gel electrophoresis in presence of Fe2+
[6] = system: Escherichia coli; test: Induction of strand scission in pBR322 DNA assessed as conversion from supercoiled form to nicked form at 1000 uM after 60 mins by agarose gel electrophoresis in absence of Cu2+
Outline: (§2)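 No Cu2+ was added. Supercoiled pBR322 DNA (500 ng) was incubated with test compound (in DMSO, final ≤5%) in 25 µL of 10 mM Tris-HCl, pH 8.0, at 37 °C for 60 min, with DNA alone as the blank. Products were separated on a 1.0% agarose gel with ethidium bromide in TBE at 110-120 V for 2-3 h and photographed under UV. Read-out was % nicked (form II) DNA.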

[7] = system: Escherichia coli; test: Induction of strand scission in supercoiled pBR322 DNA by agarose gel electrophoresis in presence of Cu2+ and alkali
[8] = system: Escherichia coli; test: Induction of strand scission in pBR322 DNA assessed as conversion from supercoiled form to nicked form at 250 uM after 60 mins by agarose gel electrophoresis in presence of Cu2+; outline: as §1
[9] = system: Escherichia coli; test: Induction of strand scission in pBR322 DNA assessed as conversion from supercoiled form to nicked form at 50 uM after 60 mins by agarose gel electrophoresis in presence of Cu2+; outline: as §1
[10] = system: Escherichia coli; test: Induction of strand scission in pBR322 DNA assessed as conversion from supercoiled form to nicked form at 100 uM after 60 mins by agarose gel electrophoresis in presence of Cu2+; outline: as §1
[11] = system: Escherichia coli; test: Induction of strand scission in pBR322 DNA assessed as conversion from supercoiled form to nicked form at 250 uM after 60 mins by agarose gel electrophoresis in absence of Cu2+; outline: as §2

Row | Activity [1] | Activity [2] [%] | Activity [3] | Activity [4] [%] | Activity [5] | Activity [6] [%] | Activity [7] | Activity [8] [%] | Activity [9] [%] | Activity [10] [%] | Activity [11] [%] | Structure (SMILES)
1 | Dose-dependent effect | 22 | inactive | 36 | inactive | 3 | inactive | 15 |  |  |  | COc1cc2ccc(=O)oc2cc1O
2 | Dose-dependent effect |  | inactive |  | inactive |  |  | 76 | 55 | 64 | 2 | O=c1ccc2cc(O)c(O)cc2o1
3 | Dose-dependent effect | 26 | inactive | 42 | inactive | 2 |  | 14 |  |  |  | COc1cc2oc(=O)ccc2cc1O

Reference: ChEMBL document CHEMBL1148910, “A coumarin from Mallotus resinosus that mediates DNA cleavage” (J Nat Prod, 2004)
